Laboratory results reported in ChEMBL document CHEMBL1125740, “Heterocyclic quinones. 17. A new in vivo active antineoplastic drug: 6,7-bis(1-aziridinyl)-4-[[3-(N,N-dimethylamino)propyl]amino]-5,8- quinazolinedione” (J Med Chem, 1991).
“And” between values parts separate entries of the source, which are not always exact repeats. Equal values may be shown once.

What was measured:
P388 [1] = assay: Compound was evaluated in vivo for antitumor activity after intraperitoneal administration against P388/L-PAM(12) for median day of death at an optimal dose of 0.75 mg/kg/injection; type: functional, Mus musculus
L1210 [2] = assay: Inhibitory activity against L1210 cell growth; type: functional, cell-based; conditions: Mus musculus
Summary of the method: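 L1210 cells were grown in RPMI 1640 with 2 mM glutamine and 20% heat-inactivated horse serum at 37 °C under 5% CO2. Drug was added in DMSO (0.5% final) to exponential cells seeded at 0.8×10^5 cells/mL. Coulter counts were done in triplicate at 48 h. IC50 was taken from a regression of probit % growth inhibition against log dose, from one experiment.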

P388 [3] = assay: Compound was evaluated in vivo for antitumor activity after intraperitoneal administration against P388/L-PAM(14) for % increase in life span at an optimal dose of 1 mg/kg/injection; type: functional; conditions: Mus musculus, P388, ip
L1210 [4] = assay: Compound was evaluated in vivo for antitumor activity after intraperitoneal administration against L1210(935) for median day of death at an optimal dose of 0.25 mg/kg/injection at 1,4,7,11day schedule.; type: functional, Mus musculus
Summary of the method: (§1)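 L1210 leukemia, maintained in DBA/2 mice, was given ip as 10⁵ cells on day 0 to F1 hybrid or strain-of-origin mice over 18 g, in groups of 8. Dosing was ip from day 1, and mortality was checked daily. Median day of death counts dying mice only. %ILS = 100×(treated − control median day of death)/control median. Tumor-free survivors were counted on day 60. Weight change is g/mouse at nadir.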

P388 [5] = assay: Compound was evaluated in vivo for antitumor activity after intraperitoneal administration against P388/L-PAM(14) for total dose at an optimal dose of 0.5 mg/kg/injection at 1,4,7,11 day schedule.; type: functional, Mus musculus
L1210 [6] = assay: Compound was evaluated in vivo for antitumor activity after intraperitoneal administration against L1210(935) for tumor free survivors at an optimal dose of 0.1 mg/kg/injection at 1-4 day schedule.; type: functional, Mus musculus; summary of the method: as §1
P388 [7] = assay: Compound was evaluated in vivo for antitumor activity after intraperitoneal administration against P388 (1313) for mortality range at an optimal dose of 0.2 mg/kg/injection; type: functional, Mus musculus
L1210 [8] = assay: Compound was evaluated in vivo for antitumor activity after intraperitoneal administration against L1210(935)for % increase in life span at an optimal dose of 0.125 mg/kg/injection at 1,4,7,11day schedule.; type: functional; conditions: Mus musculus, L1210, ip; summary of the method: as §1
B16 [9] = assay: Compound was evaluated in vivo for antitumor activity against B16 melanoma after injecting the compound intravenously for median tumor burden; type: functional, Mus musculus
Summary of the method: (§2)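 30-60 mg tumor fragments implanted sc by trocar on day 0 into C57Bl/6-derived hosts (B16) or C3H/He-derived hosts (16/C). Drug given iv on days 6, 9 and 13 (B16) or 6, 9 and 12 (16/C), 10 mice per group. Tumors measured by caliper. T/C % taken from median tumor burden of treated vs control groups on day 15 (B16) or day 14 (16/C). Body weight change per mouse recorded at nadir.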

L1210 [10] = assay: Compound was evaluated in vivo for antitumor activity after intraperitoneal administration against L1210(935)for % increase in life span at an optimal dose of 0.5 mg/kg/injection at 1 day schedule.; type: functional; conditions: Mus musculus, L1210, ip, 24 h; summary of the method: as §1
L1210 [11] = assay: Compound was evaluated in vivo for antitumor activity after intraperitoneal administration against L1210(935)for change in body weight at an optimal dose of 0.125 mg/kg/injection at 1,4,7,11day schedule.; type: functional, Mus musculus; summary of the method: as §1
P388 [12] = assay: Compound was evaluated in vivo for antitumor activity after intraperitoneal administration against P388 (1313) for total dose at an optimal dose of 0.25 mg/kg/injection; type: functional, Mus musculus
P388 [13] = assay: Compound was evaluated in vivo for antitumor activity after intraperitoneal administration against P388 (1313) for total dose at an optimal dose of 0.4 mg/kg/injection; type: functional, Mus musculus
L1210 [14] = assay: Compound was evaluated in vivo for antitumor activity after intraperitoneal administration against L1210(935)for % increase in life span at an optimal dose of 0.1 mg/kg/injection at 1-4 day schedule.; type: functional; conditions: Mus musculus, L1210, ip; summary of the method: as §1
L1210 [15] = assay: Compound was evaluated in vivo for antitumor activity after intraperitoneal administration against L1210(935) for mortality range at an optimal dose of 0.2 mg/kg/injection at 1-4 day schedule.; type: functional, Mus musculus; summary of the method: as §1
[16] = Compound was evaluated in vivo for antitumor activity against mammary adenocarcinoma 16/C after injecting the compound intravenously for median; type: functional, Mus musculus
P388 [17] = assay: Compound was evaluated in vivo for antitumor activity after intraperitoneal administration against P388/L-PAM(14) for tumor free survivors at an optimal dose of 0.5 mg/kg/injection at 1,4,7,11 day schedule on day 60; type: functional, Mus musculus
[18] = Compound was evaluated in vivo for antitumor activity against Lewis Lung cercinoma after injecting the compound intravenously for optimal dose; type: functional, Mus musculus
Summary of the method: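 Lewis lung carcinoma: 10^6 cells implanted im into C57Bl/6-derived hosts. Drug given iv on days 5, 9 and 13, 10 mice per group. Median tumor burden and weight nadir recorded. Survivors were killed on day 19, and their lungs were fixed in Fekete solution so that macroscopic metastases could be counted.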

B16 [19] = assay: Compound was evaluated in vivo for antitumor activity against B16 melanoma after injecting the compound intravenously for optimal dose; type: functional, Mus musculus; summary of the method: as §2
P388 [20] = assay: Compound was evaluated in vivo for antitumor activity after intraperitoneal administration against P388/L-PAM(14) for total dose at an optimal dose of 0.125 mg/kg/injection at 1,4,7,11 day schedule.; type: functional, Mus musculus
P388 [21] = assay: Compound was evaluated in vivo for antitumor activity after intraperitoneal administration against P388/L-PAM(14) for total dose at an optimal dose of 1 mg/kg/injection; type: functional, Mus musculus
[22] = Compound was evaluated in vivo for antitumor activity against colon adenocarcinoma 38 after injecting the compound intravenously for percent T/C (value in parentheses indicates the day of evaluation); type: functional, Mus musculus
P388 [23] = assay: Compound was evaluated in vivo for antitumor activity after intraperitoneal administration against P388 (1303) for change in body weight at an optimal dose of 0.75 mg/kg/injection; type: functional, Mus musculus
P388 [24] = assay: Compound was evaluated in vivo for antitumor activity after intraperitoneal administration against P388 (1313) for median day of death at an optimal dose of 1 mg/kg/injection; type: functional, Mus musculus
P388 [25] = assay: Compound was evaluated in vivo for antitumor activity after intraperitoneal administration against P388 (1313) for mortality range at an optimal dose of 0.25 mg/kg/injection; type: functional, Mus musculus
P388 [26] = assay: Compound was evaluated in vivo for antitumor activity after intraperitoneal administration against P388/L-PAM(14) for tumor free survivors at an optimal dose of 0.1 mg/kg/injection at 1,2,3,4 day schedule.; type: functional, Mus musculus
M5076 = assay: Compound was evaluated in vivo for antitumor activity against M5076 after injecting the compound intravenously for toxicity related death.; type: functional, Mus musculus
P388 [27] = assay: Compound was evaluated in vivo for antitumor activity after intraperitoneal administration against P388 (1313) for total dose at an optimal dose of 1 mg/kg/injection; type: functional, Mus musculus
P388 [28] = assay: Compound was evaluated in vivo for antitumor activity after intraperitoneal administration against P388/L-PAM(14) for tumor free survivors at an optimal dose of 0.5 mg/kg/injection at one day schedule on day 60; type: functional, Mus musculus
P388 [29] = assay: Compound was evaluated in vivo for antitumor activity after intraperitoneal administration against P388/L-PAM(14) for % increase in life span at an optimal dose of 0.25 mg/kg/injection at 1,4,7,11 day schedule.; type: functional; conditions: Mus musculus, P388, ip

With `CN(C)CCCNc1ncnc2c1C(=O)C(N1CC1)=C(N1CC1)C2=O` the “Median day of death” value (P388 [1]) was 15.5, the IC50 (L1210 [2]) was 0.00102 µg/mL and 2.7 nM and the ILS at 1 mg/kg (P388 [3]) was 36%. For the same compound, the “Median day of death” value (L1210 [4]) was 13, the Total dose (P388 [5]) was 2 mg/kg and the Survivors (L1210 [6]) was 0. For the same compound, the Optimal dose (P388 [7]) was 28 mg/kg, the ILS at 0.125 mg/kg (L1210 [8]) was 18% and the Tumor burden (B16 [9]) was 2002 mg and 3807 mg. The ILS at 0.5 mg/kg (L1210 [10]) was 27%, the “Change in body weight” value (L1210 [11]) was 2.7 g mouse-1 and the Optimal dose (P388 [12]) was 1 mg/kg. The Optimal dose (P388 [13]) was 1.6 mg/kg, the ILS at 0.1 mg/kg (L1210 [14]) was 27% and the Mortality (L1210 [15]) was 14 days. For the same compound, the Tumor burden [16] was 895 mg, the Survivors (P388 [17]) was 0 and the Optimal dose [18] was 0.4 mg/kg and 0.2 mg/kg. For the same compound, the Optimal dose (B16 [19]) was 0.4 mg/kg and 0.2 mg/kg, the Total dose (P388 [20]) was 0.5 mg/kg and the Total dose (P388 [21]) was 1 mg/kg. The T/C [22] was 102%, the “Change in body weight” value (P388 [23]) was 3.2 g mouse-1 and the “Median day of death” value (P388 [24]) was 19. For the same compound, the Mortality (P388 [25]) was 27 days, the Survivors (P388 [26]) was 0 and the Toxicity (M5076) was 0. It also gave an Optimal dose (P388 [27]) of 1 mg/kg, a Survivors (P388 [28]) of 0 and an ILS at 0.25 mg/kg (P388 [29]) of 18%.
